The values below come from ChEMBL document CHEMBL4480458, “Synthesis and Anti-inflammatory Evaluation of ( R)-, ( S)-, and (±)-Sanjuanolide Isolated from Dalea frutescens” (J Nat Prod, 2019).

SMILES strings stand for the structures. pIC50: −log10 of the molar value. Active and inactive are the calls of the source. The rule behind the calls is not given here.

Holding throughout (type): functional, cell-based
Assay [1] deals with RAW264.7. The experiment in a line: Antiinflammatory activity in mouse RAW264.7 cells assessed as inhibition of LPS-induced IL-6 mRNA expression pretreated for 30 mins followed by LPS-stimulation and measured after 24 hrs by trizol reagent based qRT-PCR analysis. The gist of the method:
(§1)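 RAW 264.7 macrophages were grown in DMEM with 10% FBS and penicillin/streptomycin at 37 °C, 5% CO2. Cells were plated at 7.0 × 10^5/plate and incubated overnight, then pretreated 30 min with compound at 2.5 or 10 μM before LPS at 1.0 μg/mL for 24 h. Total RNA was extracted and qPCR was run, with each gene normalized to β-actin. Values are % of LPS control, mean ± SEM of three independent experiments, Student's t test.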
In general terms: Quantitative PCR measures a nucleic acid by following its amplification.

The test system of assay [2] is RAW264.7. The experiment in a line: Antiinflammatory activity in mouse RAW264.7 cells assessed as inhibition of LPS-induced IL1beta mRNA expression pretreated for 30 mins followed by LPS-stimulation and measured after 24 hrs by trizol reagent based qRT-PCR analysis. The gist of the method:
as §1

Assay [3] concerns RAW264.7. The experiment in a line: Antiinflammatory activity in mouse RAW264.7 cells assessed as inhibition of LPS-induced […] mRNA expression pretreated for 30 mins followed by LPS-stimulation and measured after 24 hrs by trizol reagent based qRT-PCR analysis. Summed up: as §1
For assay [4], the system named is RAW264.7. Nature of the assay: Antiinflammatory activity in mouse RAW264.7 cells assessed as inhibition of LPS-induced ICAM1 mRNA expression pretreated for 30 mins followed by LPS-stimulation and measured after 24 hrs by trizol reagent based qRT-PCR analysis. Summed up:
as §1

The test system of assay [5] is RAW264.7. The experiment in a line: Antiinflammatory activity in mouse RAW264.7 cells assessed as inhibition of LPS-induced IL-6 production pretreated for 30 mins followed by LPS-stimulation and measured after 24 hrs by ELISA. The gist of the method:
(§2)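 RAW 264.7 cells were seeded at 400 000 per well in DMEM and held for 24 h at 37 °C, 5% CO2. They were pretreated 30 min with vehicle or compound at 1, 2.5, 5 or 10 μM, then stimulated with LPS at 0.5 μg/mL for 24 h. Supernatant cytokine was measured by ELISA. IC50 was taken from the concentration series, and significance was tested against LPS vehicle.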
(An ELISA detects its analyte on a solid surface through an enzyme-linked reagent.)

Assay [6] deals with RAW264.7. Nature of the assay: Antiinflammatory activity in mouse RAW264.7 cells assessed as inhibition of LPS-induced TNFalpha mRNA expression pretreated for 30 mins followed by LPS-stimulation and measured after 24 hrs by trizol reagent based qRT-PCR analysis. The gist of the method: as §1
For assay [7], the system named is RAW264.7. The experiment in a line: Antiinflammatory activity in mouse RAW264.7 cells assessed as inhibition of LPS-induced TNFalpha production pretreated for 30 mins followed by LPS-stimulation and measured after 24 hrs by ELISA. The gist of the method: as §2
The subject of assay [8] is RAW264.7. The experiment in a line: Antiinflammatory activity in mouse RAW264.7 cells assessed as inhibition of LPS-induced COX2 mRNA expression pretreated for 30 mins followed by LPS-stimulation and measured after 24 hrs by trizol reagent based qRT-PCR analysis. Summed up:
as §1

Regarding `C=C(C)[C@H](O)Cc1c(O)ccc(C(=O)/C=C/c2ccccc2)c1O`, the inhibition entry with RAW264.7 [1], with RAW264.7 [2], in the assay on RAW264.7 [3], in the assay with RAW264.7 [4], in the assay with RAW264.7 [6] and with RAW264.7 [8] was “Active” each time. Also, the results for the pIC50 in the assay with RAW264.7 [5] and with RAW264.7 [7] were 5.96 and 5.92, respectively.

For `C=C(C)C(O)Cc1c(O)ccc(C(=O)/C=C/c2ccccc2)c1O` (racemic), the inhibition result in the assay with RAW264.7 [1], with RAW264.7 [2], in the assay on RAW264.7 [3], in the assay with RAW264.7 [4], in the assay on RAW264.7 [6] and with RAW264.7 [8] was “Active” in each case. Also, the pIC50 is 5.96 with RAW264.7 [5] and 5.80 in the assay on RAW264.7 [7].

For the molecule `C=C(C)[C@@H](O)Cc1c(O)ccc(C(=O)/C=C/c2ccccc2)c1O`, the inhibition result in the assay with RAW264.7 [5] and in the assay with RAW264.7 [7] was “inactive” each time.

Broadly, the pIC50 is −log10 of the IC50, conventionally taken in molar units.
